Experimental data pooled from the literature.
Each line is one published result; the experiments were not run side by side.
CDK9 with cyclin K: Cyclin-dependent kinase 9, with cyclin K (CDK9, Homo sapiens, UniProt P50750)
CDK9: Cyclin-dependent kinase 9 (CDK9, Homo sapiens, UniProt P50750)
CDK9 with cyclin T1: Cyclin-dependent kinase 9, with cyclin T1 (CDK9, Homo sapiens, UniProt P50750)

Compound	target	read-out	action	technique	tested at	quantity	value
N#CCCc1ccc2c(c1)-c1[nH]c3ccc([N+](=O)[O-])cc3c1CC(=O)N2	CDK9 with cyclin K	cell-free assay			0.5 µM	remaining signal	23.7%
CO[C@@H](C)c1c(Nc2ccc([C@H](N(C)C(=O)C3CCS(=O)(=O)CC3)C(F)(F)F)cc2)cnc2cc(Cl)nn12	CDK9	cell-free assay		competition with immobilised ligand	1 µM	remaining binding	85%
Cc1ccc(NC(=O)c2ccc(CN3CCN(C)CC3)cc2)cc1Nc1nc(-c2cccnc2)cs1	CDK9 with cyclin K	cell-free assay			0.5 µM	remaining signal	109%
CCN(CC)CCNC(=O)c1c(C)[nH]c(/C=C2\C(=O)Nc3ccc(F)cc32)c1C	CDK9 with cyclin T1	enzyme activity	inhibitor		0.3 µM	inhibition	-7%
Cc1cc(NC(=O)c2cccc(S(F)(F)(F)(F)F)c2)cc(-n2ccn3nc(-c4cccnc4)cc23)c1	CDK9	cell-free assay		competition with immobilised ligand	1 µM	remaining binding	100%
CS(=O)(=O)CCNCc1ccc(-c2ccc3ncnc(Nc4ccc(OCc5cccc(F)c5)c(Cl)c4)c3c2)o1	CDK9 with cyclin K	cell-free assay			0.5 µM	remaining signal	103%
C[C@H](c1cccc(C#N)c1)n1cc(Cl)cc(C(N)=O)c1=N	CDK9	cell-free assay		competition with immobilised ligand	1 µM	remaining binding	84%
CCCS(=O)(=O)Nc1ccc(F)c(C(=O)c2c[nH]c3ncc(-c4ccc(Cl)cc4)cc23)c1F	CDK9 with cyclin T1	enzyme activity	inhibitor		1 µM	inhibition	< 10%
CNC(=O)c1ccc(Nc2ncc(C(F)(F)F)c(NCc3nccnc3N(C)S(C)(=O)=O)n2)cc1	CDK9	cell-free assay		competition with immobilised ligand	0.1 µM	remaining binding	86%
COc1cc(-c2cc(-c3ccc(N4CCNCC4)cc3)cnc2C)cc(OC)c1OC	CDK9 with cyclin T1	enzyme activity	inhibitor		1 µM	inhibition	3%
Cc1cc(NC(=O)c2cccc3cc(-c4cccc5[nH]nc(N)c45)ccc23)ccc1F	CDK9 with cyclin T1	enzyme activity	inhibitor		0.1 µM	activity vs control	106%
COc1cc(Nc2cnc(C#N)c(O[C@H](C)CN(C)C)n2)ncc1-c1cnn(C)c1	CDK9 with cyclin T1	enzyme activity	inhibitor	radiometric	1 µM	remaining activity	84%
CS(=O)(=O)Nc1cccc(-c2csc(NC(=O)CSc3nc4nccnc4c(=O)n3CCc3ccccc3)n2)c1	CDK9 with cyclin K	enzyme activity	inhibitor		10 µM	inhibition	-1%
Cn1cncc1C1=CN(c2ncnc3[nH]cnc23)CCS1	CDK9	enzyme activity	inhibitor	radiometric	50 nM	inhibition	12.4%
O=C1Nc2ccc(Cl)cc2C1=Cc1cc(Cl)c(O)c(Cl)c1	CDK9 with cyclin K	cell-free assay			0.5 µM	remaining signal	79.4%
Nc1ncnc2occ(-c3ccc(NC(=O)Nc4cc(C(F)(F)F)ccc4F)cc3)c12	CDK9	cell-free assay	inhibitor		20 µM	remaining signal	0.15%

Compound	target	read-out	action	technique	tested at	quantity	value
CC(C)(C)c1nc(-c2cccc(NS(=O)(=O)c3c(F)cccc3F)c2F)c(-c2ccnc(N)n2)s1	CDK9 with cyclin T1	enzyme activity	inhibitor	radiometric	1 µM	remaining activity	106%
CNC(=O)c1cc(Oc2ccc(NC(=O)Nc3ccc(Cl)c(C(F)(F)F)c3)cc2)ccn1	CDK9 with cyclin T1	enzyme activity	inhibitor		0.3 µM	inhibition	-4%
CCCOc1ccc(OC)c(F)c1C(=O)c1ccc(C(=O)N[C@@H]2CNC[C@H]2NC(=O)c2ccc3[nH]ncc3c2)cc1	CDK9 with cyclin T1	enzyme activity	inhibitor		10 µM	remaining activity	101%
Cc1ccc(C(=O)NCc2ccsc2)cc1C#Cc1cn(C(C)C)c2ncnc(N)c12	CDK9 with cyclin T1	enzyme activity	inhibitor		1 µM	activity vs control	93%
CC(C)(C)c1nc2c(s1)c1nc(N)ncc1c1ccc(NS(=O)(=O)c3c(F)cccc3F)c(F)c12	CDK9 with cyclin K	enzyme activity	inhibitor	radiometric	1 µM	remaining activity	93%
c1ccc(N2CCN(Cc3nc4ccccc4[nH]3)CC2)nc1	CDK9	binding		competition with immobilised ligand	1 µM	remaining binding	100%
CCCCNc1ncc2c(-c3ccc(F)cc3)nn(C[C@H]3CC[C@H](N)CC3)c2n1	CDK9	target engagement in cells	inhibitor	chemoproteomics	20 mM	inhibition	29.3%
O=C1CCc2cc(Nc3cc(OC4CCOCC4)c([N+](=O)[O-])cc3Cl)ccc2N1	CDK9	cell-free assay		competition with immobilised ligand	1 µM	remaining binding	97%
Cc1ccc(Nc2nccc(N(C)c3ccc4c(C)n(C)nc4c3)n2)cc1S(N)(=O)=O	CDK9 with cyclin T1	enzyme activity	inhibitor		0.5 µM	remaining activity	91.5%
CCCCN(CCCC)C(=O)CN1C[C@@H](c2cc(OC)c3c(c2)OCO3)[C@H](C(=O)O)[C@H]1CC(C)(C)CCC	CDK9	cell-free assay		competition with immobilised ligand	1 µM	remaining binding	100%
CN1CC(Oc2cnc(C#N)cc2-c2ccn3nc(NC(=O)C4CC4)cc3c2)C1	CDK9 with cyclin T1	enzyme activity	inhibitor		1 µM	inhibition	-15%
CN(C)CC#Cc1ccc(OCCCc2sc(N3CCc4cccc(C(=O)Nc5nc6ccccc6s5)c4C3)nc2C(=O)O)c(F)c1	CDK9	cell-free assay		competition with immobilised ligand	1 µM	remaining binding	94%
CN(C)C1CCN(CC#Cc2nn(C3CCCC3)c3nc(NCc4ccccc4)ncc23)C1 (stereo not shown)	CDK9 with cyclin T1	enzyme activity	inhibitor	FRET	1 µM	inhibition	1%
O=C1NC(=O)c2cc(Nc3ccc(F)cc3)c(Nc3ccc(F)cc3)cc21	CDK9 with cyclin K	cell-free assay			0.5 µM	remaining signal	90.8%
Cc1ccc(NC(=O)c2ccc(C)c(C(F)(F)F)c2)cc1C#Cc1nn(C2CCC(O)CC2)c2ncnc(N)c12 (stereo not shown)	CDK9 with cyclin T1	cell-free assay			10 µM	remaining signal	113%
